Data from ChEMBL document CHEMBL1134325, “Diaminoindanes as microsomal triglyceride transfer protein inhibitors” (J Med Chem, 2001).
Values belong to the compound of their own block, whether it stands above or below them.

Columns and labels:
[1] = biological target: T1, Microsomal triglyceride transfer protein large subunit (Homo sapiens, UniProt P55157); experiment: In vitro inhibitory activity against MTP using MTP transfer assay
T1 sequence (P55157 whole entry): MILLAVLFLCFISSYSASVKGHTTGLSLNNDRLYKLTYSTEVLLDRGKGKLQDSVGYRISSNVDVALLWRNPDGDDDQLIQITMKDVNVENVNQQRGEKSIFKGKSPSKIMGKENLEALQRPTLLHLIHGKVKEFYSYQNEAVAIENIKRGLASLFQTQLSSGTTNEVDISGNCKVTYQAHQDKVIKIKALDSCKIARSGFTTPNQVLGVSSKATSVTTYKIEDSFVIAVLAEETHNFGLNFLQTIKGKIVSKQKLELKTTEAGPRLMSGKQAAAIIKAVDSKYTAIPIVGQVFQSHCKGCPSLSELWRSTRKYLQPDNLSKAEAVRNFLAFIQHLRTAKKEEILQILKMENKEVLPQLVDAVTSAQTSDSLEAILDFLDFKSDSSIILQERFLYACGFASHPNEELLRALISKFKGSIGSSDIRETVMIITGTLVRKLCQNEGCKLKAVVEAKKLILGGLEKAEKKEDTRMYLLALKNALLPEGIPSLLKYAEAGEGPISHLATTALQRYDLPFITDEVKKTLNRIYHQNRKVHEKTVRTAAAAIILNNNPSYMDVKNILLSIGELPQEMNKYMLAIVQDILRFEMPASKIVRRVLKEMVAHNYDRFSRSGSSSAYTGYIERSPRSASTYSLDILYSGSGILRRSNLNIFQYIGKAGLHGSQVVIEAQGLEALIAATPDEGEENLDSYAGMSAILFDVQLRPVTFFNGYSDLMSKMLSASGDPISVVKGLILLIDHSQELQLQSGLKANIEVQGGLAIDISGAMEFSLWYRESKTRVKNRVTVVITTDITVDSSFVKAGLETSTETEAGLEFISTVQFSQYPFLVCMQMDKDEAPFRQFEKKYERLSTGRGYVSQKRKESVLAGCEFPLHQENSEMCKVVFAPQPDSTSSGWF

Rattus norvegicus [2] = experiment: Inhibition of total cholesterol in normolipidemic rats after 2 hr of 50 mg/kg oral dosing; assay type: functional
In short: (§1)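 Overnight-fasted normolipidemic rats received a single oral dose in cornstarch vehicle. Blood was drawn at 2, 6 and 24 h post-dose and assayed for triglycerides and total cholesterol, with free access to food after the 6 h sample. Value is mean percent inhibition versus a separate vehicle-treated group, unpaired t test p < 0.05, NS = no significant change, N = 6.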

Rattus norvegicus [3] = experiment: Inhibition of total cholesterol in normolipidemic rats after 6 hr of 50 mg/kg oral dosing; assay type: functional; in short: as §1
Rattus norvegicus [4] = experiment: Inhibition of plasma triglycerides in normolipidemic rats after 24 h of 50 mg/kg oral dosing; no significant change; assay type: functional, organism-based; design: dose 50 mg/kg; in short: as §1
Rattus norvegicus [5] = experiment: Inhibition of total cholesterol in normolipidemic rats after 24 hr of 50 mg/kg oral dosing; no significant change; assay type: functional, organism-based; design: dose 50 mg/kg; in short: as §1
Rattus norvegicus [6] = experiment: Inhibition of plasma triglycerides in normolipidemic rats after 2 hr of 50 mg/kg oral dosing; assay type: functional; in short: as §1
Rattus norvegicus [7] = experiment: Inhibition of plasma triglycerides in normolipidemic rats after 6 hr of 50 mg/kg oral dosing; assay type: functional; in short: as §1
Rattus norvegicus [8] = experiment: Inhibition of total cholesterol in normolipidemic rats after 6 h of […] mg/kg oral dosing; no significant change; assay type: functional, organism-based; design: dose 50 mg/kg
Rattus norvegicus [9] = experiment: Inhibition of total cholesterol in normolipidemic rats after 2 hr of 50 mg/kg oral dosing; no significant change; assay type: functional, organism-based; design: dose 50 mg/kg; in short: as §1
Rattus norvegicus [10] = experiment: Inhibition of plasma triglycerides in normolipidemic rats after 6 h of […] mg/kg oral dosing; no significant change; assay type: functional, organism-based; design: dose 50 mg/kg
Rattus norvegicus [11] = experiment: Inhibition of total cholesterol in normolipidemic rats after 24 hr of 50 mg/kg oral dosing; assay type: functional; in short: as §1
Rattus norvegicus [12] = experiment: Inhibition of plasma triglycerides in normolipidemic rats after 2 hr of 50 mg/kg oral dosing; no significant change; assay type: functional, organism-based; design: dose 50 mg/kg; in short: as §1
Rattus norvegicus [13] = experiment: Inhibition of plasma triglycerides in normolipidemic rats after 24 hr of 50 mg/kg oral dosing; assay type: functional; in short: as §1

Compound: Cc1cccc(C(=O)Nc2ccc3c(c2)CC(NS(=O)(=O)c2cccs2)C3)c1-c1ccc(Cl)cc1 (centres undefined)
IC50 [1]: 120 nM

Compound: COC(=O)NCC1Cc2ccc(NC(=O)c3cccc(C)c3-c3ccc(Cl)cc3)cc2C1 (centres undefined)
IC50 [1]: 100 nM

Compound: Cc1cc(C)c(-c2ccc(C(F)(F)F)cc2)c(C(=O)Nc2ccc3c(c2)C[C@@H](NS(=O)(=O)c2cccs2)C3)c1
Reduction (Rattus norvegicus [2]): 33%
Reduction (Rattus norvegicus [3]): 46%
NS (Rattus norvegicus [4]): no significant change
IC50 [1]: 180 nM
NS (Rattus norvegicus [5]): no significant change
Reduction (Rattus norvegicus [6]): 79%
Reduction (Rattus norvegicus [7]): 68%

Compound: Cc1cccc(C(=O)Nc2ccc3c(c2)CC(CNS(C)(=O)=O)C3)c1-c1ccc(C(F)(F)F)cc1 (centres undefined)
IC50 [1]: 150 nM

Compound: Cc1cccc(C(=O)Nc2ccc3c(c2)CCC(NS(=O)(=O)c2cccs2)CC3)c1-c1ccc(C(F)(F)F)cc1 (centres undefined)
IC50 [1]: 140 nM

Compound: COc1cccc(C(=O)Nc2ccc3c(c2)CC(NS(=O)(=O)c2ccccc2)C3)c1-c1ccc(Cl)cc1 (centres undefined)
IC50 [1]: 110 nM

Compound: O=C(Nc1ccc2c(c1)CC(NS(=O)(=O)c1ccccc1)C2)c1ccccc1-c1ccc(C(F)(F)F)cc1 (centres undefined)
Reduction (Rattus norvegicus [2]): 21%
NS (Rattus norvegicus [8]): no significant change
NS (Rattus norvegicus [4]): no significant change
IC50 [1]: 105 nM
NS (Rattus norvegicus [5]): no significant change
Reduction (Rattus norvegicus [6]): 57%
Reduction (Rattus norvegicus [7]): 30%

Compound: Cc1cccc(C(=O)Nc2ccc3c(c2)CC(NS(=O)(=O)c2ccccc2)C3)c1-c1ccc(C#N)cc1 (centres undefined)
IC50 [1]: 120 nM

Compound: Cc1cccc(C(=O)Nc2ccc3c(c2)CC(NS(C)(=O)=O)C3)c1-c1ccc(F)cc1 (centres undefined)
IC50 [1]: 170 nM

Compound: Cc1ccc(-c2c(C)cccc2C(=O)Nc2ccc3c(c2)CC(NS(=O)(=O)c2ccccc2)C3)cc1 (centres undefined)
IC50 [1]: 93 nM

Compound: COC(=O)N[C@@H]1Cc2ccc(NC(=O)c3ccccc3-c3ccc(C(F)(F)F)cc3)cc2C1
IC50 [1]: 110 nM

Compound: O=C(Nc1ccc2c(c1)CC(NS(=O)(=O)c1ccccc1)C2)c1ccccc1-c1ccccc1 (centres undefined)
IC50 [1]: 710 nM

Compound: COC(=O)N1CCN([C@@H]2Cc3ccc(NC(=O)c4cccc(C)c4-c4ccc(C(F)(F)F)cc4)cc3C2)CC1
Reduction (Rattus norvegicus [2]): 23%
Reduction (Rattus norvegicus [3]): 20%
NS (Rattus norvegicus [4]): no significant change
IC50 [1]: 1000 nM
NS (Rattus norvegicus [5]): no significant change
Reduction (Rattus norvegicus [6]): 58%
NS (Rattus norvegicus [10]): no significant change

Compound: CS(=O)(=O)NC1Cc2ccc(NC(=O)c3ccccc3-c3ccc(C(F)(F)F)cc3)cc2C1 (centres undefined)
IC50 [1]: 120 nM

Compound: Cc1cccc(C(=O)Nc2ccc3c(c2)CC(NS(=O)(=O)c2ccccc2)C3)c1-c1ccc(F)cc1 (centres undefined)
IC50 [1]: 240 nM

Compound: Cc1cccc(C(=O)Nc2ccc3c(c2)CC(CNS(C)(=O)=O)C3)c1-c1ccc(Cl)cc1 (centres undefined)
IC50 [1]: 500 nM

Compound: O=C(Nc1ccc2c(c1)C[C@@H](NS(=O)(=O)c1ccccc1)C2)c1ccccc1-c1ccc(C(F)(F)F)cc1
NS (Rattus norvegicus [9]): no significant change
NS (Rattus norvegicus [12]): no significant change
NS (Rattus norvegicus [8]): no significant change
NS (Rattus norvegicus [4]): no significant change
IC50 [1]: 650 nM
NS (Rattus norvegicus [5]): no significant change
NS (Rattus norvegicus [10]): no significant change

Compound: Cc1cccc(C(=O)Nc2ccc3c(c2)CC(NS(=O)(=O)c2ccccc2)C3)c1-c1ccc(Cl)cc1 (centres undefined)
IC50 [1]: 100 nM

Compound: O=C(NC1Cc2ccc(NC(=O)c3ccccc3-c3ccc(C(F)(F)F)cc3)cc2C1)c1ccccc1 (centres undefined)
IC50 [1]: > 1000 nM

Compound: Cc1cccc(C(=O)Nc2ccc3c(c2)C[C@@H](NS(C)(=O)=O)C3)c1-c1ccc(C(F)(F)F)cc1
Reduction (Rattus norvegicus [2]): 12%
Reduction (Rattus norvegicus [3]): 15%
NS (Rattus norvegicus [4]): no significant change
IC50 [1]: 204 nM
NS (Rattus norvegicus [5]): no significant change
Reduction (Rattus norvegicus [6]): 33%
Reduction (Rattus norvegicus [7]): 33%

Compound: Cc1cccc(C(=O)Nc2ccc3c(c2)CC(NS(C)(=O)=O)C3)c1-c1ccc(Cl)cc1 (centres undefined)
IC50 [1]: 100 nM

Compound: COC(=O)NC1Cc2ccc(NC(=O)c3cc(C)cc(C)c3-c3ccc(Cl)cc3)cc2C1 (centres undefined)
IC50 [1]: 120 nM

Compound: Cc1cccc(C(=O)Nc2ccc3c(c2)CCC(NS(C)(=O)=O)CC3)c1-c1ccc(Cl)cc1 (centres undefined)
IC50 [1]: 90 nM

Compound: COC(=O)N[C@H]1Cc2ccc(NC(=O)c3cc(C(F)(F)F)ccc3-c3ccc(C(F)(F)F)cc3)cc2C1
IC50 [1]: 410 nM

Compound: O=C(Nc1ccc2c(c1)CC(NCc1ccccc1)C2)c1ccccc1-c1ccc(C(F)(F)F)cc1 (centres undefined)
IC50 [1]: 4800 nM

The next lines start with results.

IC50 [1]: 80 nM
Compound: CC(=O)NC1Cc2ccc(NC(=O)c3ccccc3-c3ccc(C(F)(F)F)cc3)cc2C1 (centres undefined)

IC50 [1]: 50 nM
Compound: COC(=O)N[C@H]1Cc2ccc(NC(=O)c3cccc(C(F)(F)F)c3-c3ccc(C(F)(F)F)cc3)cc2C1

IC50 [1]: 70 nM
Compound: COc1cccc(C(=O)Nc2ccc3c(c2)CC(NS(C)(=O)=O)C3)c1-c1ccc(Cl)cc1 (centres undefined)

IC50 [1]: 14 nM
Compound: Cc1cccc(C(=O)Nc2ccc3c(c2)CC(CNS(=O)(=O)c2cccs2)C3)c1-c1ccc(C(F)(F)F)cc1 (centres undefined)

IC50 [1]: 24 nM
Compound: COC(=O)NCC1Cc2ccc(NC(=O)c3cccc(C)c3-c3ccc(C(F)(F)F)cc3)cc2C1 (centres undefined)
NS (Rattus norvegicus [9]): no significant change
NS (Rattus norvegicus [8]): no significant change
NS (Rattus norvegicus [4]): no significant change
NS (Rattus norvegicus [5]): no significant change
Reduction (Rattus norvegicus [6]): 49%
NS (Rattus norvegicus [10]): no significant change

IC50 [1]: 70 nM
Compound: COC(=O)N[C@H]1Cc2ccc(NC(=O)c3cc(C)cc(C)c3-c3ccc(C(F)(F)F)cc3)cc2C1

IC50 [1]: 80 nM
Compound: Cc1cccc(C(=O)Nc2ccc3c(c2)CCC(NS(C)(=O)=O)CC3)c1-c1ccc(C(F)(F)F)cc1 (centres undefined)
Reduction (Rattus norvegicus [2]): 29%
Reduction (Rattus norvegicus [11]): 17%
Reduction (Rattus norvegicus [3]): 41%
NS (Rattus norvegicus [4]): no significant change
Reduction (Rattus norvegicus [6]): 81%
Reduction (Rattus norvegicus [7]): 53%

IC50 [1]: 34 nM
Compound: Cc1cccc(C(=O)Nc2ccc3c(c2)C[C@H](NS(C)(=O)=O)C3)c1-c1ccc(C(F)(F)F)cc1
Reduction (Rattus norvegicus [2]): 27%
Reduction (Rattus norvegicus [3]): 42%
NS (Rattus norvegicus [4]): no significant change
NS (Rattus norvegicus [5]): no significant change
Reduction (Rattus norvegicus [6]): 74%
Reduction (Rattus norvegicus [7]): 68%

IC50 [1]: 40 nM
Compound: COC(=O)NCC1Cc2ccc(NC(=O)c3cc(C)cc(C)c3-c3ccc(C(F)(F)F)cc3)cc2C1 (centres undefined)

IC50 [1]: 90 nM
Compound: COC(=O)N[C@@H]1Cc2ccc(NC(=O)c3cc(C)cc(C)c3-c3ccc(C(F)(F)F)cc3)cc2C1

IC50 [1]: 20 nM
Compound: COC(=O)NC1CCc2ccc(NC(=O)c3cc(C)cc(C)c3-c3ccc(C(F)(F)F)cc3)cc2CC1 (centres undefined)
Reduction (Rattus norvegicus [2]): 17%
Reduction (Rattus norvegicus [11]): 22%
Reduction (Rattus norvegicus [3]): 21%
Reduction (Rattus norvegicus [13]): 36%
Reduction (Rattus norvegicus [6]): 73%
Reduction (Rattus norvegicus [7]): 44%

IC50 [1]: 20 nM
Compound: COC(=O)NC1CCc2ccc(NC(=O)c3cccc(C)c3-c3ccc(C(F)(F)F)cc3)cc2CC1 (centres undefined)
Reduction (Rattus norvegicus [2]): 20%
Reduction (Rattus norvegicus [3]): 20%
NS (Rattus norvegicus [4]): no significant change
NS (Rattus norvegicus [5]): no significant change
Reduction (Rattus norvegicus [6]): 39%
NS (Rattus norvegicus [10]): no significant change

IC50 [1]: 20 nM
Compound: Cc1cc(C)c(-c2ccc(C(F)(F)F)cc2)c(C(=O)Nc2ccc3c(c2)C[C@H](NS(=O)(=O)c2cccs2)C3)c1
Reduction (Rattus norvegicus [2]): 21%
Reduction (Rattus norvegicus [11]): 47%
Reduction (Rattus norvegicus [3]): 34%
Reduction (Rattus norvegicus [13]): 46%
Reduction (Rattus norvegicus [6]): 77%
Reduction (Rattus norvegicus [7]): 48%

IC50 [1]: 50 nM
Compound: Cc1cccc(C(=O)Nc2ccc3c(c2)CC(NS(=O)(=O)c2cccs2)C3)c1-c1ccc(F)cc1 (centres undefined)

IC50 [1]: 80 nM
Compound: COC(=O)NC1CCc2ccc(NC(=O)c3cccc(C)c3-c3ccc(Cl)cc3)cc2CC1 (centres undefined)

IC50 [1]: 80 nM
Compound: CN(C)C(=O)NC1Cc2ccc(NC(=O)c3ccccc3-c3ccc(C(F)(F)F)cc3)cc2C1 (centres undefined)

IC50 [1]: 68 nM
Compound: COC(=O)N[C@H]1Cc2ccc(NC(=O)c3ccccc3-c3ccc(C(F)(F)F)cc3)cc2C1
Reduction (Rattus norvegicus [2]): 20%
Reduction (Rattus norvegicus [3]): 39%
NS (Rattus norvegicus [4]): no significant change
NS (Rattus norvegicus [5]): no significant change
Reduction (Rattus norvegicus [6]): 69%
Reduction (Rattus norvegicus [7]): 74%
